# High-throughput results deposited in PubChem BioAssay by several laboratories.
# Shown are actives, neighbours in structure and some others; about 6.4% of the full set was active somewhere.
# TbMetRS inhib: blocks T. brucei methionyl-tRNA synthetase activity. 360,000 compounds, 0.4% hits. inhibition, % at 11.9 µM. purified T. brucei MetRS, ATP depletion, Kinase-Glo luminescence. AID 624268;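 active = inhibition above a per-plate cutoff of the control wells' mean inhibition plus 3 SD, cut at about 5.5% in these data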;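 also: 0% = DMSO wells median and 100% = median of wells with control inhibitor compound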
#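 assay system = parasite MetRS enzyme | timing = 15 min preincubation, 2 h reaction, all 25 °C | evaluation = percent inhibition relative to median high and low control wells | medium = HEPES buffer containing pyrophosphatase, BSA, spermine, DTT | compound = single dose, 11.9 µM final nominal, 0.9% final DMSO | detection = Kinase-Glo luminescence, ATP depletion format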
# WT yeast gro inh: growth inhibition of WT yeast, mitochondrial fusion screen; mitochondrial fusion phenotypic screen, WT strain; inhibition, % at 10 µM; 190,000 compounds, 2.1% hits; AID 1362; in the data active = inhibition above about 58%; tested in S. cerevisiae
# MPTP block: permeability transition pore inhibition. inhibition, % at 10 µM. 360,000 compounds, 1.4% hits. AID 602449. isolated mouse mitochondria, Ca2+ swelling absorbance, 30 min;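 active = inhibition of 50% or more, scaled per plate between neutral and stimulator controls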;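 also: 0% = DMSO wells given calcium and 100% = 1 mM EGTA wells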
# EBV gp42 block: inhibitors of Epstein-Barr virus glycoprotein 42. Fluorescence polarization binding assay, mP read-out. inhibition, % (tested at 21.74 µM). 220,000 compounds, 0.42% hits. AID 1085; in the data active = inhibition above about 50%
# Target sequence (Q1HVG2 whole entry, looked up): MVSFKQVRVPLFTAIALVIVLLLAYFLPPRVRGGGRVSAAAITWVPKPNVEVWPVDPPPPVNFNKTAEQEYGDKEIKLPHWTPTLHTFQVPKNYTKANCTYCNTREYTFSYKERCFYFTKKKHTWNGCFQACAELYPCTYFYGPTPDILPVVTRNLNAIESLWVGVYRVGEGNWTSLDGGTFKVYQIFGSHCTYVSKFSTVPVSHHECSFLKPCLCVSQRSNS
# NR3A LBD binder: NR3A (human) ligand-binding domain modulation | NR3A LBD differential scanning fluorimetry, Tm shift; 0% = protein alone, 100% = glycine-bound protein | Tm shift relative to glycine control, % at 25 µM | 340,000 compounds, 2.5% hits;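 active = melting temperature shift of at least 10% of the positive control shift, at one fixed dose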
# CHOP inh: CHOP inhibition in unfolded protein response. AID 2732. CHO-K1 CHOP-promoter luciferase, tunicamycin-induced, 15-18 h. 220,000 compounds, 3.8% hits. inhibition, % at 10 µM;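 active = compounds that reduced the stress-induced luciferase reporter signal by more than about 70% of percent inhibition, limit read from the data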;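 also: 0% = tunicamycin plus vehicle and 100% = wells without tunicamycin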
# * hit, by the source's call; / = no result shown.
SMILES,TbMetRS inhib,WT yeast gro inh,MPTP block,EBV gp42 block,NR3A LBD binder,CHOP inh
CCCOc1ccc(NC(=O)C2CC(=O)N/C(=N/N=C(\C)CCc3ccc4c(c3)OCO4)S2)cc1 (configuration not stated),0,-5,1,2,-1,78*
Cc1ccccc1CN1CCN(C(C)C(=O)NNC(=O)c2ccc(F)cc2)CC1 (configuration not stated),0,/,0,/,-2,/
CCC(C(=O)NCCc1ccc(C)cc1)n1nc(C)c2c(C)n(-c3ccccc3)nc2c1=O (configuration not stated),0,/,0,/,0,/
CCOC(=O)C1CCCN(C(=O)CS(=O)(=O)Cc2ccccc2)C1 (configuration not stated),0,60*,-1,-11,-2,-18
Cc1ccc2[nH]c(=O)c(CN(Cc3ccc4c(c3)OCO4)Cc3nnnn3C3CCCC3)cc2c1,0,43,0,-5,1,72*
C[C@@H](C(=O)Nc1nccs1)N1C(=O)C2CC=CCC2C1=O (some centres not stated),0,/,1,/,1,/
Oc1ccccc1Nc1nc(-c2ccccc2O)nc2ccccc12,-1,/,6,/,28*,/
CCc1nn2c(=O)cc(CSCC(=O)Nc3ccccc3F)nc2s1,0,/,-2,/,-6,/
CCN(Cc1ccccc1)S(=O)(=O)c1ccc(S(=O)(=O)N(Cc2cccc(OC)c2)CC2CCCO2)cc1 (configuration not stated),-2,12,0,-10,2,8
O=S(=O)(Nc1ccccn1)c1cccc(S(=O)(=O)c2ccc(Br)cc2)c1,1,-6,1,7,14*,3
CCC(CC)NC(=O)c1cc2c(C)nn(Cc3ccccc3Cl)c2s1,-1,16,-6,-2,-5,46
O=C(CCN1C(=O)/C(=C/c2ccccc2Cl)SC1=S)NNC(=O)c1ccccc1O,1,/,7,/,10,/
CCCCCCOC(=O)C[N+](C)(C)CCOC1CC2CCC1(C)C2(C)C (configuration not stated),-1,57,-2,-21,-3,58
O=c1cc(N2CCCCC2)c(-c2ccccc2)nn1Cc1c(Cl)cccc1Cl,-1,89*,3,-16,-1,5
CCOc1ccc(NS(=O)(=O)c2ccc3c(c2)CCN3C(=O)C2CCC2)cc1,-1,15,5,-9,-1,82*
O=C1Cc2cc(NS(=O)(=O)c3ccc(Cl)cc3)cc3c2N1CCC3,0,/,11,/,-1,/
CN(C)c1nc(-c2ccccn2)nnc1-c1ccccc1,-1,61*,1,-9,2,50
C/C(=N/NS(=O)(=O)c1ccc(Cl)cc1)c1cccc(NC(=O)c2ccc(Cl)cc2Cl)c1,3,-15,0,-6,18*,22
O=c1[nH]c2ccc(Cl)cc2c(-c2ccccc2)c1N1CCN(c2ccccn2)CC1,-1,42,2,1,-23,71*
Cc1ccc(C)c(N2CCN(C(=O)CCS(=O)(=O)c3ccc4c(c3)NC(=O)C(C)S4)CC2)c1 (configuration not stated),0,/,4,/,6,/
Cc1ccccc1CSCC(=O)Nc1ccccc1-c1ccccc1,0,74*,-2,18,-4,43
Oc1[nH]c2ccccc2c1N=Nc1ccccc1,0,/,6,101*,-8,17
CC(C)NC(=O)C1CCCN(S(=O)(=O)c2cccs2)C1 (configuration not stated),-1,-7,-4,-2,11*,-32
COC(=O)c1nccnc1N,0,/,1,/,14*,/
CCCCSC1(SCCCC)N=C(N)C2(C#N)C(c3ccccc3)NC(C)=C(C)C12C#N (configuration not stated),1,-18,7,-15,-4,76*
SMILES,TbMetRS inhib,WT yeast gro inh,MPTP block,EBV gp42 block,NR3A LBD binder,CHOP inh
COc1ccc(-c2nc(-c3ccc(NC(=O)c4ccncc4)cc3)no2)cc1OC,0,5,19,-10,12*,72*
O=C1/C(=N\S(=O)(=O)c2cccs2)C([n+]2ccc(CCCc3ccccc3)cc2)=C([O-])c2ccccc21,3,/,1,35,4,95*
O=C(NCCc1ccccc1)c1ccc2c(=O)[nH]c3c(C(=O)NCC4CCCO4)sc(=S)n3c2c1 (configuration not stated),0,/,0,/,3,/
Cc1ccc(NC(=S)N2CCC(N(C)CC3CCCO3)CC2)cc1C (configuration not stated),0,-2,1,-26,-2,4
CC(C)(C)NC(=O)NC(=O)COC(=O)c1ccc(OC(F)(F)F)cc1,0,10,3,-18,2,81*
Cc1ccc(C(=O)Nc2cccc(-c3nc4ncccc4o3)c2)cc1,0,/,2,-7,0,21
COc1cccc(CC2(CO)CCCN(Cc3cnn(-c4ccccc4)c3)C2)c1 (configuration not stated),0,12,1,-15,-1,0
O=c1[nH]c2ccccc2nc1-c1c[nH]c2ccccc12,1,/,1,/,39*,/
O=C(COc1ccccc1)Nc1cccc(-c2nc3cc4ccccc4cc3[nH]2)c1,-2,75,31,4,26*,71*
COc1cc(/C=C(\C#N)C(=O)NCC2CCCO2)ccc1OC(C)C (configuration not stated),0,-36,-1,-22,11*,-15
CCOC(=O)c1ccc(S(=O)(=O)N2CCN(CCC#N)CC2)cc1,0,10,1,-16,-2,9
Clc1ccccc1CN1CCN(c2ncccn2)CC1,0,/,1,/,0,/
Cc1ccc2nc3cc([N+](=O)[O-])cc([N+](=O)[O-])c3cc2c1,0,27,2,12,2,95*
O=C(Nc1ccc(NC(=O)c2sc3ccccc3c2Cl)cc1)c1ccco1,-1,-29,0,-20,29*,-17
CCOC(=O)c1c(C)oc2c1cc(O)c1ccccc12,-1,1,0,-11,0,77*
O=C(CSc1nc2ccccc2o1)N1CCN(C(=O)c2ccco2)CC1,-2,6,0,2,1,3
COCCNC(=O)c1onc(CSc2nc3ccccc3[nH]2)c1C(=O)NCCOC,0,/,-1,/,0,/
COc1ccccc1NC(=O)c1ccccc1SCC(=O)N1CCCC1,0,/,-1,/,/,/
NC(N)=NS(=O)(=O)c1ccc(NC(=S)Nc2ccc(F)cc2)cc1,0,/,0,/,1,/
S=C1Nc2ccccc2CS1,-1,/,0,/,/,/
CC(=O)c1ccccc1OC(=O)c1ccc(-c2ccccc2)cc1,0,/,0,/,2,/
COc1ccc(NS(=O)(=O)c2cc([N+](=O)[O-])ccc2N/N=C/c2c(C)[nH]c3ccccc23)cc1,0,/,2,/,28*,/
CSC1=NC(C)(C)C=C(/C=C/c2ccc(Cl)cc2Cl)N1,3,68*,0,-11,-5,-25
CC(=O)c1ccc(NC(=O)c2ccc(COc3ccccc3[N+](=O)[O-])o2)cc1,-1,-1,-2,11,13*,53
